Results published in ChEMBL document CHEMBL3232894, “Discovery of AMG 925, a FLT3 and CDK4 dual kinase inhibitor with preferential affinity for the activated state of FLT3” (J Med Chem, 2014).
pIC50: −log10 of the molar value. The source made the active and inactive calls. No cut-off for these calls is given here.

Columns and labels:
[1] = tested on: MOLM-13; experiment: Antiproliferative activity against human MOLM13 cells harboring FLT3 ITD mutant assessed as incorporation of [3H]thymidine into DNA after 72 hrs by beta-plate counting analysis; type: functional, cell-based
[2] = tested on: U-937; experiment: Antiproliferative activity against human U937 cells assessed as incorporation of [3H]thymidine into DNA after 72 hrs by beta-plate counting analysis
[3] = tested on: U-937; experiment: Induction of apoptosis in human U937 cells harboring wild type FLT3 at 1 uM after 48 hrs by Annexin V/Sytox Green staining based flow cytometry; type: functional
In short: (§1)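 MOLM13, sorafenib-resistant MOLM13 and U937 cells were each exposed to compound at 1 μM for 48 h. Cells were then stained with Annexin V/Sytox Green and analysed by flow cytometry. Readout is apoptotic cells as a percentage of all cells analysed.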

[4] = tested on: MOLM-13; experiment: Induction of apoptosis in human MOLM13 cells harboring FLT3 ITD mutant at 1 uM after 48 hrs by Annexin V/Sytox Green staining based flow cytometry; type: functional; in short: as §1
[5] = tested on: MOLM-13; experiment: Induction of apoptosis in sorafenib-resistant human MOLM13 cells harboring FLT3 ITD+D835Y mutant at 1 uM after 48 hrs by Annexin V/Sytox Green staining based flow cytometry; type: functional; in short: as §1
[6] = tested on: MOLM-13; experiment: cells; conditions: Homo sapiens
[7] = tested on: COLO 205; experiment: Antiproliferative activity against Rb-positive human COLO205 cells assessed as incorporation of [14C]thymidine into DNA after 72 hrs by beta-plate counting analysis
[8] = biological target: Cyclin-dependent kinase 4/cyclin D1 (Homo sapiens, UniProt P11802); experiment: Inhibition of CDK4/cyclin D1 (unknown origin) using Rb as substrate after 60 mins by scintillation counting analysis in presence of [r-33P]ATP; type: protein-complex assay
Cyclin-dependent kinase 4/cyclin D1, sequence (P11802 whole entry): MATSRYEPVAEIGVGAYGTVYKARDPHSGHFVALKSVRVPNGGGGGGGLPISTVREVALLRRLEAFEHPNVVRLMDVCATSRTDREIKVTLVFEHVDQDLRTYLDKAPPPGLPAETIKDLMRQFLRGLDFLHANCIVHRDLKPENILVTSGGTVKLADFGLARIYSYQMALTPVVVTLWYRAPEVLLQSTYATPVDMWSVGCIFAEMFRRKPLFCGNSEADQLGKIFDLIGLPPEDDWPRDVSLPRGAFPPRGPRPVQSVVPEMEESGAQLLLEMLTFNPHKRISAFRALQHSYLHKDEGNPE
Cyclin-dependent kinase 4/cyclin D1, sequence (P24385 whole entry, further chain): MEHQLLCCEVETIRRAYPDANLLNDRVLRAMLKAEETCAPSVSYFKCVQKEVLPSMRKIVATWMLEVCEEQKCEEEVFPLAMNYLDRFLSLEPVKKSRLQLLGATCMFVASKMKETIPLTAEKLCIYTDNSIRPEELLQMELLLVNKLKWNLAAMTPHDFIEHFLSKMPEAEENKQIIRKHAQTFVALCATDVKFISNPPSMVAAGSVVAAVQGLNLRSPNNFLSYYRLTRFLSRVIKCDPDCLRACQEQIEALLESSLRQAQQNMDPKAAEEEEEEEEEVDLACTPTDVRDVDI

[9] = biological target: Cyclin-dependent kinase 1/cyclin B1 (Homo sapiens, UniProt P06493); experiment: Inhibition of CDK1/cyclin B (unknown origin) using histone H1 as substrate after 60 mins by scintillation counting analysis in presence of [r-33P]ATP; type: protein-complex assay
Cyclin-dependent kinase 1/cyclin B1, sequence (P06493 whole entry, the tested form may be a part): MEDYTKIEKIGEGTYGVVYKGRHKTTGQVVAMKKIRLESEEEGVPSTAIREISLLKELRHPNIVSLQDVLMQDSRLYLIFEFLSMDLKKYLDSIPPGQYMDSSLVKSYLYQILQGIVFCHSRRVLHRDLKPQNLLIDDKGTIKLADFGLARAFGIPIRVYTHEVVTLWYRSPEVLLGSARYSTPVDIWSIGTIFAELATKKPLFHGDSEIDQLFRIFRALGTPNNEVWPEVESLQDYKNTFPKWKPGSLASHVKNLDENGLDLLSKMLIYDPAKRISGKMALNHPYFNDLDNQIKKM
Cyclin-dependent kinase 1/cyclin B1, sequence (P14635 whole entry, further chain, the tested form may be a part): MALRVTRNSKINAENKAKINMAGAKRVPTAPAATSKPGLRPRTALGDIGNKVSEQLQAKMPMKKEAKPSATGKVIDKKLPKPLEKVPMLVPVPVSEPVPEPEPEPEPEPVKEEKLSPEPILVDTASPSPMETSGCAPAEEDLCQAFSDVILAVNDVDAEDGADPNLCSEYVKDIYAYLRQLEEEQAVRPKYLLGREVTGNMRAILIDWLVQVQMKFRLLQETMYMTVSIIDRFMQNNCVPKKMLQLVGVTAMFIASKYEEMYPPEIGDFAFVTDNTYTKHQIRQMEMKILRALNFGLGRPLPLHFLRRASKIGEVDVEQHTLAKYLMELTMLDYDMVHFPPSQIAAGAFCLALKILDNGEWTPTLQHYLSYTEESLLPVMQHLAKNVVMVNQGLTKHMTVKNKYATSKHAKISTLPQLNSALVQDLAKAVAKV

[10] = biological target: T1, Receptor-type tyrosine-protein kinase FLT3 (Homo sapiens, UniProt P36888); experiment: Inhibition of GST-fused human FLT3 cytoplasmic domain (amino acids 564 to 993) using Ulight-JAK1 as substrate after 1 hr by TR-FRET assay
T1 sequence (P36888 whole entry): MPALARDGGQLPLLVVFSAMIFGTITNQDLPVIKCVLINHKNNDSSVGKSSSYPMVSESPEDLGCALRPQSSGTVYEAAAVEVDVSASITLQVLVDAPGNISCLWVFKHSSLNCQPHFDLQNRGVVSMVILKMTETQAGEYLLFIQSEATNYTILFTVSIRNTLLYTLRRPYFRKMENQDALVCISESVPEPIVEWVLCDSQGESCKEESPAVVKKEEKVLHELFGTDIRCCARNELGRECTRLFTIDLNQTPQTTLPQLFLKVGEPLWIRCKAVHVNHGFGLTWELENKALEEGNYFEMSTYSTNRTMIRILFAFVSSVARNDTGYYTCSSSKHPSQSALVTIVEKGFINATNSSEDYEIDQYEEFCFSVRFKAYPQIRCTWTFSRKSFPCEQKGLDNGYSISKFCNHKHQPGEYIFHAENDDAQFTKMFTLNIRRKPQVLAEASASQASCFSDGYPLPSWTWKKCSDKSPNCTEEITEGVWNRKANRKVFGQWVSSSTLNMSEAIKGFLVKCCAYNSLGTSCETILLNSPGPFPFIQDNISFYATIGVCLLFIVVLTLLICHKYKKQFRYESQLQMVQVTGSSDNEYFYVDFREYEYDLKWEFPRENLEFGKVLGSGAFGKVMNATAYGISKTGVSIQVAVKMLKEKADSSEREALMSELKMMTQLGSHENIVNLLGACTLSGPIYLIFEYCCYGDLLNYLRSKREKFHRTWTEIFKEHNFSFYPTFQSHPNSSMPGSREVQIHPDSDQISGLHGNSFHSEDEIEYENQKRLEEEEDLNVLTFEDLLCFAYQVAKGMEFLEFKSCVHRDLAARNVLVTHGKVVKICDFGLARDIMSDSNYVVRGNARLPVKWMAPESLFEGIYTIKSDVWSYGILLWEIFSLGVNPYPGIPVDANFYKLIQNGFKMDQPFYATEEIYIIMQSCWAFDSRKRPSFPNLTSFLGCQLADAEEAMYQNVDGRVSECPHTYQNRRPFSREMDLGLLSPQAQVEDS

[11] = Antiproliferative activity against Rb-negative human MDA-MB-436 cells assessed as incorporation of [3H]thymidine into DNA after 72 hrs by beta-plate counting analysis; type: functional
[12] = Clearance in iv dosed rat; type: ADME, organism-based; conditions: in vivo
In short: (§2)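 Intravenous and oral (gavage, solution) PK in rat, dog and cynomolgus monkey. The rat vehicle for both routes was water/acetate/tween at pH 4, 96/3/1 (v/v/v). Dog and monkey iv doses used 40% PG aqueous solution at pH 2, and their oral doses used 20% captisol aqueous solution.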

[13] = Oral bioavailability in rat; type: ADME, organism-based; conditions: in vivo; in short: as §2
[14] = tested on: Mus musculus; experiment: Toxicity in po dosed CrTac:NCR-Foxn1nu (NCR) nude mouse xenografted with human MOLM13 cells at dose that causing 100% tumor growth inhibition administered qd for 8 days; type: organism-based, MOLM-13; conditions: in vivo, 192 h
In short: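 Body weight tracked throughout the 8-day once-daily oral study in NCR nude mice carrying MOLM13 xenografts. Doses were 25, 50, 75 and 150 mg/kg, with a vehicle control.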

[15] = Drug uptake in CrTac:NCR-Foxn1nu (NCR) nude mouse at 150 mg/kg, po after 3 hrs; type: ADME, organism-based; set-up: dose 150 mg/kg, route oral; conditions: in vivo, read-out: Drug uptake
In short: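 Total plasma drug concentration in mouse PK studies, taken 3 h after a 150 mg/kg oral dose.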

[16] = biological target: Cytochrome P450 3A4 (Homo sapiens, UniProt P08684); experiment: Inhibition of CYP3A4 (unknown origin); type: ADME
Cytochrome P450 3A4, sequence (P08684 whole entry): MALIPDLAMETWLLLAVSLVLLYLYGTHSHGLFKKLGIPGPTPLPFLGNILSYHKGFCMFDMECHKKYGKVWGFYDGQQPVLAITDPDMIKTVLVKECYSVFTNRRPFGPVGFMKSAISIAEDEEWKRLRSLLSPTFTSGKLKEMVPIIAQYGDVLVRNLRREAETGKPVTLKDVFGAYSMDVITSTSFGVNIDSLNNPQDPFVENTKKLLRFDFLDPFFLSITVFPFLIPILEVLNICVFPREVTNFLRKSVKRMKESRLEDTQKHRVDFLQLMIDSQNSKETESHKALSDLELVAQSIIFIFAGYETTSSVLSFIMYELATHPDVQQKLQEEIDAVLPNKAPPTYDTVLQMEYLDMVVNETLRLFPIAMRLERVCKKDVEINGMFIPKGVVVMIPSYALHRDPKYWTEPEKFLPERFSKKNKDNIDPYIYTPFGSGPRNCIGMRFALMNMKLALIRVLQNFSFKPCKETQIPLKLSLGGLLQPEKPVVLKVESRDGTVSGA

[17] = biological target: Voltage-gated inwardly rectifying potassium channel KCNH2 (Homo sapiens, UniProt Q12809); experiment: Binding affinity to human ERG
Voltage-gated inwardly rectifying potassium channel KCNH2, sequence (Q12809 whole entry): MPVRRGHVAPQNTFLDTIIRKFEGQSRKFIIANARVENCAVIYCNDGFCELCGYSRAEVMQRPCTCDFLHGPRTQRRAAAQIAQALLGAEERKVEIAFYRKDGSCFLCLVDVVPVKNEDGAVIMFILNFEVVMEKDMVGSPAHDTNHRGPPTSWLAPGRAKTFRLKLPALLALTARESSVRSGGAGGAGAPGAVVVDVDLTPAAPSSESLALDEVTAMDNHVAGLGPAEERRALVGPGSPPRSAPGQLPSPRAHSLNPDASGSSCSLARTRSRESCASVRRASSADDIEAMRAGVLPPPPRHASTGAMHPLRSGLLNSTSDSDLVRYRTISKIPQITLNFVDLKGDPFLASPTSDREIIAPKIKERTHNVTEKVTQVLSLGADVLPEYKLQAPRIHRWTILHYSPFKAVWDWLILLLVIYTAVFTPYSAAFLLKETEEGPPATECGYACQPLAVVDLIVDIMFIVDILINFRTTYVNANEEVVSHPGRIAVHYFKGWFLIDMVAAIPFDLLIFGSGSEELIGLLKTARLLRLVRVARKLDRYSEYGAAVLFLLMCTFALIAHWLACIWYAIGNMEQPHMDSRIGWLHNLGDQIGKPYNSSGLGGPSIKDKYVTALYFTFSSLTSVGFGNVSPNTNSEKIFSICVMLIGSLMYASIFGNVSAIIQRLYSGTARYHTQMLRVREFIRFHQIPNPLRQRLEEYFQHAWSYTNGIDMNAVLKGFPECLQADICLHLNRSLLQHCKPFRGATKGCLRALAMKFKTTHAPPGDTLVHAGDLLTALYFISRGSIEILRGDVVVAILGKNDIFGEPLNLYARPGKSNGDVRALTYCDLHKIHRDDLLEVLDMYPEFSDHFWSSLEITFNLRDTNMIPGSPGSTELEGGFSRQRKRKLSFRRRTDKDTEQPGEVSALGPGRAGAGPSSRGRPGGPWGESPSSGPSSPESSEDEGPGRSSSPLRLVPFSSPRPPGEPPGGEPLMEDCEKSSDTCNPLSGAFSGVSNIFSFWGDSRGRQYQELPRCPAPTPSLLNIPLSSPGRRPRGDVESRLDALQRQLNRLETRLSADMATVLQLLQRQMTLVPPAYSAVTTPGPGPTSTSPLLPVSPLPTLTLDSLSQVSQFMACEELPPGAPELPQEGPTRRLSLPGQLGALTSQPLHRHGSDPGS

[18] = biological target: CYP3A4 (Homo sapiens, UniProt P08684); experiment: Inhibition of CYP3A4 (unknown origin) at 3 uM; type: ADME
CYP3A4, sequence (P08684 whole entry): as the sequence (P08684 whole entry) above

[19] = species on record: Homo sapiens; experiment: Selectivity ratio of IC50 for CDK1/cyclin B (unknown origin) to IC50 for CDK4/cyclin D1 (unknown origin)
[20] = biological target: Receptor-type tyrosine-protein kinase FLT3 (Homo sapiens, UniProt P36888, ITD); experiment: Inhibition of FLT3 ITD mutant in human MOLM13 cells assessed as inhibition of STAT5 phosphorylation at Tyr694 after 24 hrs; type: cell-based, MOLM-13
[21] = biological target: Cyclin-dependent kinase 4 (Homo sapiens, UniProt P11802); experiment: Inhibition of CDK4 in human MOLM13 cells assessed as inhibition of Rb phosphorylation at Ser780 after 24 hrs; type: cell-based, MOLM-13
Cyclin-dependent kinase 4, sequence (P11802 whole entry): as the sequence (P11802 whole entry) above

[22] = tested on: Tumour; experiment: Decrease in Rb phosphorylation at Ser780 in tumor of po dosed CrTac:NCR-Foxn1nu (NCR) nude mouse xenografted with human MOLM13 cells after 24 hrs; type: functional, organism-based; conditions: Neoplasm, MOLM-13
In short: (§3)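 MOLM13 tumor-bearing mice received a single oral dose of 50, 75 or 150 mg/kg. Tumors were harvested at 3, 6 and 24 h, and lysates were assayed for pSTAT5 and pRb. Unbound plasma levels were measured at the same time points. Results are mean ± SEM, n = 3 per group and n = 6 for vehicle.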

[23] = tested on: Tumour; experiment: Decrease in STAT5 phosphorylation at Tyr694 in tumor of CrTac:NCR-Foxn1nu (NCR) nude mouse xenografted with human MOLM13 cells at 150 mg/kg, po after 3 hrs; type: functional, organism-based; set-up: dose 150 mg/kg; conditions: Neoplasm, MOLM-13; in short: as §3
[24] = tested on: Mus musculus; experiment: Unbound Cmax in CrTac:NCR-Foxn1nu (NCR) nude mouse xenografted with human MOLM13 cells at 150 mg/kg, po; type: ADME, organism-based, MOLM-13; set-up: dose 150 mg/kg, route oral; conditions: in vivo
[25] = Total Cmax in rat at 2 mg/kg, po; type: ADME, organism-based; set-up: dose 2 mg/kg, route oral; conditions: in vivo
[26] = AUC in rat at 2 mg/kg, po; type: ADME, organism-based; set-up: dose 2 mg/kg, route oral; conditions: plasma

| SMILES | pIC50 [1] | pIC50 [7] | pIC50 [8] | pIC50 [9] | pIC50 [10] | pIC50 [11] | clearance [12] [mL/min/kg] | bioavailability [13] [%] | concentration at 3 h [15] [µM] | also measured |
| --- | --- | --- | --- | --- | --- | --- | --- | --- | --- | --- |
| CC(=O)c1c(C)c2cnc(Nc3ccc(N4CCNCC4)cn3)nc2n(C2CCCC2)c1=O [PALBOCICLIB] | 7.02 | 7.44 | – | – | – | – | – | – | – | pIC50 [2]: 6.85; Activity [3]: 9.09%; Activity [4]: 16.95%; Activity [5]: 8.35%; pIC50 [6]: 7.02 |
| COc1nc(Nc2ncc3c4ccncc4n([C@H]4CC[C@H](C)CC4)c3n2)ccc1N1CCC(N(C)C)CC1 | 8.70 | 7.27 | 8.52 | 6.10 | 9.70 | 5.95 | 9.17 | 62 | – | Activity [14]: Toxic |
| CN(C)C1CCN(c2ccc(Nc3ncc4c5ccncc5n([C@H]5CC[C@H](C)CC5)c4n3)nc2F)CC1 | 7.89 | 7.80 | 9.00 | 5.57 | 9.22 | 5.83 | 20 | 88 | – | Activity [14]: Toxic |
| C[C@H]1CC[C@H](n2c3cnccc3c3cnc(Nc4ccc(N5CCC6(CC5)CCS(=O)(=O)C6)nn4)nc32)CC1 | 7.49 | 7.42 | 8.40 | 5.79 | 8.30 | 5.00 | 9 | 38 | 11.6 | – |
| Clc1nccc2c3cnc(Nc4ccc(N5CCNCC5)cn4)nc3n(C3CCCC3)c12 | 8.05 | 7.20 | 8.40 | 5.48 | 8.30 | 5.68 | 28.3 | – | – | pIC50 [16]: < 5.00; pIC50 [17]: 5.70; inhibition at 3 µM [18]: < 10% |
| C[C@H]1CC[C@H](n2c3cnccc3c3cnc(Nc4ccc(N5CCN(C(=O)CO)CC5)nn4)nc32)CC1 | 7.43 | 7.51 | 8.52 | 5.98 | 8.10 | 5.92 | 2 | 22 | 10.9 | – |
| C[C@H]1CC[C@H](n2c3cnccc3c3cnc(Nc4ccc(N5CCC6(CCC(=O)N6)CC5)cn4)nc32)CC1 | 7.68 | 7.51 | 8.52 | 5.75 | 8.52 | 5.14 | 21.7 | 48 | 14.7 | – |
| CNC(=O)c1cc(Oc2ccc(NC(=O)Nc3ccc(Cl)c(C(F)(F)F)c3)cc2)ccn1 [SORAFENIB] | 8.30 | < 5.52 | – | – | – | – | – | – | – | pIC50 [2]: < 5.52; Activity [3]: 8.76%; Activity [4]: 84.6%; Activity [5]: 5.16%; pIC50 [6]: < 5.52 |
| CN(C)C1CCN(c2ccc(Nc3ncc4c5ccncc5n([C@H]5CC[C@H](C)CC5)c4n3)nn2)CC1 | 8.05 | 7.96 | 8.70 | 5.66 | 8.40 | 5.67 | 10.2 | 28 | 0.85 | Ratio IC50 [19]: > 1000; pIC50 [20]: 7.28; pIC50 [21]: 7.64; inhibition [22]: Dose-dependent effect; inhibition [23]: inactive; fCmax [24]: 0.024 µM; Cmax [25]: 0.13 µM; AUC [26]: 1.57 µM·h |
| C[C@@H](O)CN(C)C1CCN(c2ccc(Nc3ncc4c5ccncc5n([C@H]5CC[C@H](C)CC5)c4n3)nn2)CC1 | 8.40 | 8.05 | – | 5.81 | – | 6.04 | 10 | 46 | – | Cmax [25]: 0.28 µM; AUC [26]: 3.24 µM·h |
